The source made the active and inactive calls. No cut-off for these calls is given here.
System: SK-MEL-28
Assay: Antiproliferative activity against human SK-MEL-28 cells assessed as cell growth at 10 uM incubated for 48 hrs by MTT assay relative to control
Type: functional
Conditions: read-out: Activity
Outline: (§1)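 Cells in DMEM with 10 % FBS, 2 mM glutamine and pen-strep, 37 °C, 5 % CO₂, plated to reach 80–90 % confluence at endpoint. At 16 h, compounds were added from a 10 mM DMSO stock to 10 μM final. After 48 h, MTT (2 mg/mL in PBS) was added for 4 h, formazan dissolved in DMSO, and OD read at 570 nm. Results are % of solvent control; three runs, six replicates each, mean ± SD.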
`CCCC(O)Cn1nc(Nc2ccccc2Cl)c(C(=O)OCC)c1N` (centres undefined) gave a growth at 10 µM of 132%. For `CCOC(=O)c1c(Nc2ccc(Cl)c(Cl)c2)nn(CC(O)c2ccccc2)c1N` (centres undefined), the growth at 10 µM was 135%. For `CCOC(=O)c1c(Nc2cccc(Cl)c2)nn(CC(O)c2ccccc2)c1N` (centres undefined), the growth at 10 µM was 144%. For `CCCC(O)Cn1nc(Nc2cccc3ccccc23)c(C(=O)OCC)c1N` (centres undefined), the growth at 10 µM was 103%.

System: SK-OV-3
Assay: Antiproliferative activity against human SK-OV-3 cells assessed as cell growth at 10 uM incubated for 48 hrs by MTT assay relative to control
Type: functional
Conditions: read-out: Activity
Outline: as §1
`CCCC(O)Cn1nc(Nc2ccccc2Cl)c(C(=O)OCC)c1N` (centres undefined) gave a growth at 10 µM of 102%. `CCOC(=O)c1c(Nc2ccc(Cl)c(Cl)c2)nn(CC(O)c2ccccc2)c1N` (centres undefined) gave a growth at 10 µM of 111%. Work on `CCOC(=O)c1c(Nc2cccc(Cl)c2)nn(CC(O)c2ccccc2)c1N` (centres undefined) yielded a growth at 10 µM of 100%. For `CCCC(O)Cn1nc(Nc2cccc3ccccc23)c(C(=O)OCC)c1N` (centres undefined), the growth at 10 µM was 108%.

System: MCF7
Assay: Antiproliferative activity against human MCF7 cells assessed as cell growth at 10 uM incubated for 48 hrs by MTT assay relative to control
Type: functional
Conditions: read-out: Activity
Outline: as §1
Compound `CCCC(O)Cn1nc(Nc2ccccc2Cl)c(C(=O)OCC)c1N` (centres undefined) has a growth at 10 µM of 110%. `CCOC(=O)c1c(Nc2ccc(Cl)c(Cl)c2)nn(CC(O)c2ccccc2)c1N` (centres undefined) showed a growth at 10 µM of 88%. Compound `CCOC(=O)c1c(Nc2cccc(Cl)c2)nn(CC(O)c2ccccc2)c1N` (centres undefined) has a growth at 10 µM of 101%. `CCCC(O)Cn1nc(Nc2cccc3ccccc23)c(C(=O)OCC)c1N` (centres undefined) gave a growth at 10 µM of 109%.

System: A549
Assay: Antiproliferative activity against human A549 cells assessed as cell growth at 10 uM incubated for 48 hrs by MTT assay relative to control
Type: functional
Conditions: read-out: Activity
Outline: as §1
Compound `CCCC(O)Cn1nc(Nc2ccccc2Cl)c(C(=O)OCC)c1N` (centres undefined) has a growth at 10 µM of 106%. For `CCOC(=O)c1c(Nc2ccc(Cl)c(Cl)c2)nn(CC(O)c2ccccc2)c1N` (centres undefined), the growth at 10 µM was 70%. With `CCOC(=O)c1c(Nc2cccc(Cl)c2)nn(CC(O)c2ccccc2)c1N` (centres undefined) the growth at 10 µM was 88%. Work on `CCCC(O)Cn1nc(Nc2cccc3ccccc23)c(C(=O)OCC)c1N` (centres undefined) yielded a growth at 10 µM of 86%.

System: SK-BR-3
Assay: Antiproliferative activity against human SK-BR-3 cells assessed as cell growth at 10 uM incubated for 48 hrs by MTT assay relative to control
Type: functional
Conditions: read-out: Activity
Outline: as §1
`CCCC(O)Cn1nc(Nc2ccccc2Cl)c(C(=O)OCC)c1N` (centres undefined) showed a growth at 10 µM of 121%. With `CCOC(=O)c1c(Nc2ccc(Cl)c(Cl)c2)nn(CC(O)c2ccccc2)c1N` (centres undefined) the growth at 10 µM was 111%. `CCOC(=O)c1c(Nc2cccc(Cl)c2)nn(CC(O)c2ccccc2)c1N` (centres undefined) showed a growth at 10 µM of 120%. `CCCC(O)Cn1nc(Nc2cccc3ccccc23)c(C(=O)OCC)c1N` (centres undefined) showed a growth at 10 µM of 110%.

System: HeLa
Assay: Antiproliferative activity against human HeLa cells assessed as cell growth at 10 uM incubated for 48 hrs by MTT assay relative to control
Type: functional
Conditions: read-out: Activity
Outline: as §1
`CCCC(O)Cn1nc(Nc2ccccc2Cl)c(C(=O)OCC)c1N` (centres undefined) gave a growth at 10 µM of 116%. Compound `CCOC(=O)c1c(Nc2ccc(Cl)c(Cl)c2)nn(CC(O)c2ccccc2)c1N` (centres undefined) has a growth at 10 µM of 74%. `CCOC(=O)c1c(Nc2cccc(Cl)c2)nn(CC(O)c2ccccc2)c1N` (centres undefined) showed a growth at 10 µM of 113%. Compound `CCCC(O)Cn1nc(Nc2cccc3ccccc23)c(C(=O)OCC)c1N` (centres undefined) has a growth at 10 µM of 82%.

System: HepG2
Assay: Antiproliferative activity against human HepG2 cells assessed as cell growth at 10 uM incubated for 48 hrs by MTT assay relative to control
Type: functional
Conditions: read-out: Activity
Outline: as §1
In the case of `CCCC(O)Cn1nc(Nc2ccccc2Cl)c(C(=O)OCC)c1N` (centres undefined), the growth at 10 µM is reported as 119%. In the case of `CCOC(=O)c1c(Nc2ccc(Cl)c(Cl)c2)nn(CC(O)c2ccccc2)c1N` (centres undefined), the growth at 10 µM is reported as 100%. `CCOC(=O)c1c(Nc2cccc(Cl)c2)nn(CC(O)c2ccccc2)c1N` (centres undefined) gave a growth at 10 µM of 113%. With `CCCC(O)Cn1nc(Nc2cccc3ccccc23)c(C(=O)OCC)c1N` (centres undefined) the growth at 10 µM was 104%.

System: MDA-MB-231
Assay: Antiproliferative activity against human MDA-MB-231 cells assessed as cell growth at 10 uM incubated for 48 hrs by MTT assay relative to control
Type: functional
Conditions: read-out: Activity
Outline: as §1
`CCCC(O)Cn1nc(Nc2ccccc2Cl)c(C(=O)OCC)c1N` (centres undefined) showed a growth at 10 µM of 107%. With `CCOC(=O)c1c(Nc2ccc(Cl)c(Cl)c2)nn(CC(O)c2ccccc2)c1N` (centres undefined) the growth at 10 µM was 144%. For `CCOC(=O)c1c(Nc2cccc(Cl)c2)nn(CC(O)c2ccccc2)c1N` (centres undefined), the growth at 10 µM was 135%. Compound `CCCC(O)Cn1nc(Nc2cccc3ccccc23)c(C(=O)OCC)c1N` (centres undefined) has a growth at 10 µM of 106%.

System: not listed separately
Assay: Antiproliferative activity against human GM06114 cells assessed as cell growth at 10 uM incubated for 48 hrs by MTT assay relative to control
Type: toxicity, cell-based
Conditions: read-out: Activity
Outline: as §1
With `CCCC(O)Cn1nc(Nc2ccccc2Cl)c(C(=O)OCC)c1N` (centres undefined) the viability at 48 h, 10 µM was 85%. `CCOC(=O)c1c(Nc2ccc(Cl)c(Cl)c2)nn(CC(O)c2ccccc2)c1N` (centres undefined) gave a viability at 48 h, 10 µM of 77%. With `CCOC(=O)c1c(Nc2cccc(Cl)c2)nn(CC(O)c2ccccc2)c1N` (centres undefined) the viability at 48 h, 10 µM was 65%. With `CCCC(O)Cn1nc(Nc2cccc3ccccc23)c(C(=O)OCC)c1N` (centres undefined) the viability at 48 h, 10 µM was 104%.

System: not listed separately
Assay: Antiproliferative activity against human HUVEC cells assessed as cell growth at 10 uM incubated for 48 hrs by MTT assay relative to control
Type: toxicity, cell-based
Conditions: read-out: Activity
Outline: as §1
For `CCCC(O)Cn1nc(Nc2ccccc2Cl)c(C(=O)OCC)c1N` (centres undefined), the viability at 48 h, 10 µM was 95%. For `CCOC(=O)c1c(Nc2ccc(Cl)c(Cl)c2)nn(CC(O)c2ccccc2)c1N` (centres undefined), the viability at 48 h, 10 µM was 93%. In the case of `CCOC(=O)c1c(Nc2cccc(Cl)c2)nn(CC(O)c2ccccc2)c1N` (centres undefined), the viability at 48 h, 10 µM is reported as 93%. `CCCC(O)Cn1nc(Nc2cccc3ccccc23)c(C(=O)OCC)c1N` (centres undefined) showed a viability at 48 h, 10 µM of 94%.

System: HUVEC
Assay: Anti-angiogenetic activity in human HUVEC cells assessed as reduction in tube length at 10 uM incubated for 12 hrs by microscopy
Type: functional, cell-based
Conditions: not given
Outline: (§2)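 HUVEC seeded at 2 × 10⁴ cells/well onto gelled Matrigel (mixed 1:1 with EGM-2, set 30 min at 37 °C). Cells were exposed to test agents at 10 μM for 12 h with no stimulus; untreated wells served as control. Tube long axis and branching points were counted in 10 random fields per well at 10× (Angiogenesis Analyzer), giving mean tube length per well. Mean of at least three independent experiments.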
For `CCOC(=O)c1c(Nc2cccc(Cl)c2)nn(CC(O)c2ccccc2)c1N` (centres undefined), the Activity was “Active”.

System: HUVEC
Assay: Anti-angiogenetic activity in human HUVEC cells assessed as reduction in tube branching at 10 uM incubated for 12 hrs by microscopy
Type: functional, cell-based
Conditions: not given
Outline: as §2
With `CCOC(=O)c1c(Nc2cccc(Cl)c2)nn(CC(O)c2ccccc2)c1N` (centres undefined) the Activity was “Active”.

System: HUVEC
Assay: Anti-angiogenetic activity in human HUVEC cells assessed as number of tube branching points at 10 uM incubated for 12 hrs by microscopy
Type: functional
Conditions: not given
Outline: as §2
With `CCCC(O)Cn1nc(Nc2cccc3ccccc23)c(C(=O)OCC)c1N` (centres undefined) the Activity was <15.

System: HUVEC
Assay: Anti-angiogenetic activity in human HUVEC cells assessed as relative tube length at 10 uM incubated for 12 hrs by microscopy
Type: functional
Conditions: not given
Outline: as §2
With `CCCC(O)Cn1nc(Nc2cccc3ccccc23)c(C(=O)OCC)c1N` (centres undefined) the Activity was <20.
